ChEMBL document CHEMBL4706770, “SD-91 as A Potent and Selective STAT3 Degrader Capable of Achieving Complete and Long-Lasting Tumor Regression” (ACS Med Chem Lett, 2021)
Active and inactive are the calls of the source. The rule behind the calls is not given here.

Experiments:
[1] = system: SU-DHL-1; experiment: Induction of STAT4 expression in human SU-DHL-1 cells at 0.25 to 100 uM incubated for 4 hrs by Western blot analysis; type: functional, cell-based; settings: dose 0.25-100 µM
[2] = Antiproliferative activity against human MOLM-16 cells assessed as cell growth inhibition incubated for 4 days by CellTiter-Glo asssay; type: functional, cell-based; settings: MOLM16, 96 h
Summary of the method: (§1)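 Growth inhibition tested in MOLM-16 acute leukemia and SU-DHL-1 and SUP-M2 lymphoma cell lines.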

[3] = system: SU-DHL-1; experiment: Antiproliferative activity against human SU-DHL-1 cells assessed as cell growth inhibition incubated for 4 days by CellTiter-Glo asssay; type: functional, cell-based; settings: SU-DHL-1, 96 h; summary of the method: as §1
[4] = biological target: T1, Signal transducer and activator of transcription 6 (Homo sapiens) (UniProt P42226); experiment: Induction of STAT6 degradation in human SUP-M2 cells at 0.25 to 100 uM incubated for 14 hrs by Western blot analysis; type: cell-based; settings: SUPM2, dose 0.25-100 µM
T1 sequence (whole entry): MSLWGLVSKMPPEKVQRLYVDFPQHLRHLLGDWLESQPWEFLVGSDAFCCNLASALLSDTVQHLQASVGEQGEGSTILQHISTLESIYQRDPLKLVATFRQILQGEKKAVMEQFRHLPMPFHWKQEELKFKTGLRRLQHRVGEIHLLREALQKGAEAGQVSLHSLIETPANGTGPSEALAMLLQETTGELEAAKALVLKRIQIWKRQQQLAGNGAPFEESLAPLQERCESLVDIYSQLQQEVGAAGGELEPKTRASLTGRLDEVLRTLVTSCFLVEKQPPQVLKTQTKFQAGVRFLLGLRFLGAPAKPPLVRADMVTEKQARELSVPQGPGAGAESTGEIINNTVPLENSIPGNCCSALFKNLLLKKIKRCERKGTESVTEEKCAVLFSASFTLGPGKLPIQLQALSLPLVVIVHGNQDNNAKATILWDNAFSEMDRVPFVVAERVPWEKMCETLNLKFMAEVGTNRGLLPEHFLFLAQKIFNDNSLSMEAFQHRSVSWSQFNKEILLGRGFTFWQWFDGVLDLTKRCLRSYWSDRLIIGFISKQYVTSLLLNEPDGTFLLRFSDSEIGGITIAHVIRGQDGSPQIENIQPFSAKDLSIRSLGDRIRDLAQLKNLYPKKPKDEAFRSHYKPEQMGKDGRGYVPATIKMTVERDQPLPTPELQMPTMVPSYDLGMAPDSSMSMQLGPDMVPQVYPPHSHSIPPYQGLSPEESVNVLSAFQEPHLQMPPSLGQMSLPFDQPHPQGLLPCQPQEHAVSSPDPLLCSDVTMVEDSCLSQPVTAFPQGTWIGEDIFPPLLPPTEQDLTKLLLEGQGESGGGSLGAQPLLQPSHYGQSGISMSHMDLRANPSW

[5] = biological target: Signal transducer and activator of transcription 2 (Homo sapiens, UniProt P52630); experiment: Induction of STAT2 degradation in human SU-DHL-1 cells at 0.25 to 100 uM incubated for 14 hrs by Western blot analysis; type: cell-based; settings: dose 0.25-100 µM
Summary of the method: (§2)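 SU-DHL-1 or SUP-M2 cells treated over 25 nM to 100 μM. STAT family proteins assessed by Western blot.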

[6] = biological target: T2, Signal transducer and activator of transcription 1-alpha/beta (Homo sapiens) (UniProt P42224); experiment: Induction of STAT1 degradation in human SUP-M2 cells at 0.25 to 100 uM incubated for 14 hrs by Western blot analysis; type: cell-based; settings: SUPM2, dose 0.25-100 µM; summary of the method: as §2
T2 sequence (whole entry): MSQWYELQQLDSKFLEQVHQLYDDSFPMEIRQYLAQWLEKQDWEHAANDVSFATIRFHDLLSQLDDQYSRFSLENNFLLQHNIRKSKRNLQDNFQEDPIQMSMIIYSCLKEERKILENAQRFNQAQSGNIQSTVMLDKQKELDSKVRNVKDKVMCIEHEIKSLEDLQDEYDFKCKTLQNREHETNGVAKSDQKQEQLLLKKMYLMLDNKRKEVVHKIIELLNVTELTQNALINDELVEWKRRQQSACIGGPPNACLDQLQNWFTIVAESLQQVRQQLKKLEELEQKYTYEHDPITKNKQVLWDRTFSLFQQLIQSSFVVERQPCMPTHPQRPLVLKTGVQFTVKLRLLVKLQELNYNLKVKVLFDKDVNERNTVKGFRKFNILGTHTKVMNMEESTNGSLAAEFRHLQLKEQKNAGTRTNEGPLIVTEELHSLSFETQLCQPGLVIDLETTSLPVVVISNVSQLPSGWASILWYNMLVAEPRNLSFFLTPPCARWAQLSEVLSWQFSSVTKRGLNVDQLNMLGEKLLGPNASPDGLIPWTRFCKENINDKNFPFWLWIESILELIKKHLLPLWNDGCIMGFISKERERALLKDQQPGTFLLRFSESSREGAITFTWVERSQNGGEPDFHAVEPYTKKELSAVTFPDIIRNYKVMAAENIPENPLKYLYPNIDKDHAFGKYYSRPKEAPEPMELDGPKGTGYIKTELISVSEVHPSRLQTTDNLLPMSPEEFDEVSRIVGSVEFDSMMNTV

[7] = biological target: T2, Signal transducer and activator of transcription 1-alpha/beta (Homo sapiens); experiment: Induction of STAT1 degradation in human MOLM16 cells at 0.25 to 100 uM incubated for 4 hrs by Western blot analysis; type: cell-based; settings: dose 0.25-100 µM
Summary of the method: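 MOLM-16 cells treated for 4 h over 25 nM to 100 μM. STAT proteins assessed by Western blot with GAPDH as loading control.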

Sequence of Signal transducer and activator of transcription 2 (P52630 whole entry): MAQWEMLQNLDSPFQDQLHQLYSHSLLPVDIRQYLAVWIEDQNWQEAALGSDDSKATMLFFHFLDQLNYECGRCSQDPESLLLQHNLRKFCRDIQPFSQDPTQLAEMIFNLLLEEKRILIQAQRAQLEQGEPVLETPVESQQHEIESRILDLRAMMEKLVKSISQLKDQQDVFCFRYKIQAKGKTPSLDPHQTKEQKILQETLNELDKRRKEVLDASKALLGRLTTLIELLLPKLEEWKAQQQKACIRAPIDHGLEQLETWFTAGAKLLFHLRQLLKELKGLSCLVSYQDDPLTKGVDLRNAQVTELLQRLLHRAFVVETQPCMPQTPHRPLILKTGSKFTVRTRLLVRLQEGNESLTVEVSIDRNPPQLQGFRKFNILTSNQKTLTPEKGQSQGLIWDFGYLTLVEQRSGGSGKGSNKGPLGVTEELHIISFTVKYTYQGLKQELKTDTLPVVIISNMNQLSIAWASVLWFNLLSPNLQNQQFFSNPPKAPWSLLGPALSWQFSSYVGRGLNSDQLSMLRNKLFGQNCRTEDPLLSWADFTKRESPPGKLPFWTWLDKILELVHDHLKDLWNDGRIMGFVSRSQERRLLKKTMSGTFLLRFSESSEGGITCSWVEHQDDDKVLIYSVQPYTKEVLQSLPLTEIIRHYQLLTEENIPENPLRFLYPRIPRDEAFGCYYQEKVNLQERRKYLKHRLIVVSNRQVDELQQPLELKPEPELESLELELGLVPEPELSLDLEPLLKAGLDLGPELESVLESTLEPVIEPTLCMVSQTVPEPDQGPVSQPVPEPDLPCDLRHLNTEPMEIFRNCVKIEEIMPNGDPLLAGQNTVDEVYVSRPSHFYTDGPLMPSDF

Structure (SMILES)	Activity [1]	IC50 [2] [nM]	IC50 [3] [nM]	Activity [4]	Activity [5]	Activity [6]	Activity [7]
NC(=O)CC[C@H](NC(=O)[C@@H]1CC[C@@H]2CCN(C(=O)CCCCCC#Cc3cccc4c3CN(C3CCC(=O)NC3=O)C4=O)C[C@H](NC(=O)c3cc4cc(C(F)(F)P(=O)(O)O)ccc4[nH]3)C(=O)N21)C(=O)NC(c1ccccc1)c1ccccc1 (some centres undefined)	Active	180	3400				
NC(=O)CC[C@H](NC(=O)[C@@H]1CC[C@@H]2CCN(C(=O)CCCCCC#Cc3cccc4c3CN(C3CCC(=O)NC3=O)C4=O)C[C@H](NC(=O)c3cc4cc(C(=O)P(=O)(O)O)ccc4[nH]3)C(=O)N21)C(=O)NC(c1ccccc1)c1ccccc1 (some centres undefined)	Active	170	2600	inactive	inactive	inactive	inactive
CC(=O)N1CC[C@H]2CC[C@@H](C(=O)N[C@@H](CCC(N)=O)C(=O)NC(c3ccccc3)c3ccccc3)N2C(=O)[C@@H](NC(=O)c2cc3cc(C(F)(F)P(=O)(O)O)ccc3[nH]2)C1	inactive	> 10000	> 10000	inactive	inactive	inactive	inactive
CC(=O)N1CC[C@H]2CC[C@@H](C(=O)N[C@@H](CCC(N)=O)C(=O)NC(c3ccccc3)c3ccccc3)N2C(=O)[C@@H](NC(=O)c2cc3cc(C(=O)P(=O)(O)O)ccc3[nH]2)C1	inactive	> 10000	> 10000	inactive	inactive	inactive	inactive
